Screening data as filed in PubChem.
Rows were chosen to be rich in hits. Some 3% of all compounds tested hit in one or more screens of this group.
Insulin prom inh: TRM-6 insulin promoter activity inhibition; hit rate 0.9% among 130,000; inhibition, % at 2 µM; TRM-6 cells (human fetal islet line), insulin promoter-eGFP reporter, imaging; reporter expression induced with tamoxifen;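 active = inhibition above the mean plus 3 SD, with well images judged a real hit on visual review, cut at about 60% in these data, passing the limit was not always enough; inconclusive = inhibition over the cutoff but images rejected on review; inactive = inhibition not above the cutoff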
RAM inhibit: yeast RAM network inhibition; inhibition, % at 50 µM; hit rate 1.8% among 190,000; S. cerevisiae dse1pr::URA3 reporter, 5-FOA growth OD615, 2 d; analog-sensitive cbk1-as2 kinase mutant strain; AID 868;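 active = inhibition above a set limit, 3 SD over mean compound inhibition, cut at about 8.4% in these data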;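 note: inhibition rescues growth on 5-FOA so higher OD means more RAM inhibition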
Insulin prom up: MIN6 insulin promoter up-regulation | MIN6 insulin promoter-GFP reporter, high-content imaging; stronger effect = higher value | z-score at 5 µM | hit rate 0.3% among 190,000 | AID 1625;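 active = z-score above 3 at 5 µM with at least 500 cells counted in the well; inconclusive = wells under 500 cells, flagged as cytotoxic or low count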
Yeast growth inh: chemicals that inhibit yeast BB579 growth in restrictive medium (lifespan-shortening candidates). AID 804. inhibition, % at 10 µM. S. cerevisiae BB579 growth, OD615, 48 h. hit rate 0.51% among 140,000;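 active = inhibition above a set limit, 3 SD over the mean compound inhibition, cut at about 44% in these data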
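Test system: Saccharomyces cerevisiae DeaD strain BB579, replicative lifespan model yeast | Buffer or medium: Restrictive CSMM-D medium | Doses: One dose, 10 µM compound with 0.25% DMSO | Incubation: 48 h exposure, 30 °C | Detection: Culture absorbance at 615 nm | Control set: Amphotericin B at 10 µg/mL as positive control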
Yeast lifespan up: extends the lifespan of yeast; S. cerevisiae growth with nicotinamide, OD615; deaD strain in restrictive glucose medium; hit rate 0.68% among 130,000; inhibition of the nicotinamide effect, % at 10 µM;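 active = inhibition above a set limit, placed 3 SD over the median of all compounds, cut at about 26% in these data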
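Assay system: DeaD-strain S. cerevisiae. Medium: CSMM-D glucose medium, restrictive. Reagent: nicotinamide, 1.5 mM, co-present with compound. Compound: 10 µM single point, 0.25% DMSO. Schedule: culture preincubation 4 h, compound exposure 48 h, both 30 °C. Detection: absorbance at 615 nm.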
RAM 5-FOA: restores 5-FOA growth of efflux-deficient yeast. shares compounds with RAM inhibit. S. cerevisiae efflux-deficient reporter strain, 5-FOA growth OD615, 2 days. max inhibition, %. 1,200 tested, under 10 active; call rule not given here
Numbers stand for hits; i = inactive; ? = inconclusive; nt = no result given.

SMILES | Insulin prom inh | RAM inhibit | Insulin prom up | Yeast growth inh | Yeast lifespan up | RAM 5-FOA
C=CCNC(=O)CCC(=O)NNc1nc2ccccc2c2nc(-c3ccccc3)nn12 | nt | i | i | nt | nt | nt
COCN(C#N)c1nc(N(C)C)nc(N(C)C)n1 | nt | i | i | nt | nt | nt
COc1cccc(OCCNc2cc(N3CCOCC3)ccc2[N+](=O)[O-])c1 | i | 11.7 | i | i | i | i
N#Cc1ccc(-c2cccnc2)nc1SCc1ccc(Cl)c(Cl)c1 | nt | 13 | nt | i | i | i
COC(=O)c1cc(=O)n(Cc2ccc(F)cc2)c(=NCc2ccc(F)cc2)s1 | i | 14 | nt | nt | nt | i
COc1cc(/C=C/c2cc(C(=O)O)c3ccccc3n2)cc(OC)c1O | i | 12 | i | nt | nt | i
Cc1cc(Cl)ccc1OCC(=O)N/N=C1\CCCc2ccccc21 | i | 15.0 | nt | i | i | i
O=C1CC(c2ccc(O)cc2)Oc2cc(O)cc(O)c21 (stereo not given) | i | i | nt | i | i | nt
N#C/C(=C\Nc1ccccc1SC(F)(F)F)c1nc(-c2ccccc2)cs1 | i | 11.5 | i | i | i | i
CCOC(=O)Cc1csc(NC(=O)c2c(O)c3ccccc3n(CC(C)C)c2=O)n1 | nt | 13.2 | i | i | 69.2 | i
CCOC(=O)Cn1c(=O)c2c(nc3n2CCN3c2ccc(C)cc2)n(C)c1=O | nt | nt | i | nt | nt | nt
Cc1nc(COc2ccccc2Cl)sc1-c1ccnc(N)n1 | nt | nt | i | nt | nt | nt
O=C(O)C(Cc1ccccc1)N1C(=O)/C(=C/c2cccs2)SC1=S (stereo not given) | nt | 15.5 | i | nt | nt | i
O=C(OCc1nnc(-c2ccc(Cl)cc2)o1)c1ccncc1 | i | i | nt | i | i | nt
COc1ccc(-c2ccc(SCC(=O)NCc3ccc4c(c3)OCO4)nn2)cc1OC | i | 12 | i | nt | nt | i
COc1ccccc1-n1c(-c2cc(-c3ccc(F)cc3)n[nH]2)n[nH]c1=S | nt | i | i | nt | nt | nt
COc1ccccc1-c1ccc(SCc2ccc([N+](=O)[O-])cc2)nn1 | i | 14.3 | i | nt | nt | i
Cc1ccc(-c2cc(C(F)F)nc(N3CCC(C)CC3)n2)cc1 | i | 12 | i | i | i | i
O=C(CC(Nc1ccccc1Cl)C(=O)OCC(=O)c1cccs1)c1ccccc1 (stereo not given) | i | 18.9 | i | i | i | i
CCCCCOC(=O)CC(C(=O)OCCCCC)N1CCCCC1 (stereo not given) | i | i | i | i | nt | nt
COc1ccccc1OCC(=O)N(Cc1nc(-c2ccc(Cl)cc2)no1)C(C)C | nt | i | i | i | i | nt
COc1ccc(/C=C/C(=O)Nc2cc(S(=O)(=O)N3CCCCC3)ccc2N2CCCCC2)cc1OC | i | 11.8 | i | i | i | i
Cc1ccc2nc(-c3ccc(NC(=O)CSc4nccc(=O)[nH]4)cc3)sc2c1 | i | 11.5 | i | nt | nt | i
CCOc1ccc(/C(O)=C2/C(=O)C(=O)N(c3cc(C)on3)C2c2ccc(C(=O)OC)cc2)cc1 (stereo not given) | i | i | i | i | i | nt
COc1cccc(CSc2nc3cc4c(cc3cc2C)OCCO4)c1 | i | 18.0 | i | i | i | i
SMILES | Insulin prom inh | RAM inhibit | Insulin prom up | Yeast growth inh | Yeast lifespan up | RAM 5-FOA
CCCc1c(C)c2ccccc2[nH]c1=O | i | i | i | i | i | nt
COc1ccc(NC2=C(Cl)C(=O)N(CCc3ccccc3)C2=O)c(OC)c1 | i | 16.2 | i | i | i | i
CCCCNS(=O)(=O)c1ccc(NS(=O)(=O)c2c(C)cc(C)cc2C)cc1 | i | 11.8 | i | i | i | i
Cc1ccc(NS(=O)(=O)c2ccc(C3CCCCC3)cc2)cc1 | i | 13.5 | i | i | i | i
CCOC(=O)C(C)Sc1nc(-c2cccs2)ccc1C#N (stereo not given) | nt | 12.9 | i | i | i | i
CCOC(=O)c1sc(NC(=O)CSC(=S)N2CCN(C)CC2)nc1C | nt | nt | i | nt | nt | nt
CCn1c(SCc2nc3ccccc3c(=O)[nH]2)nc2ccccc2c1=O | i | i | i | i | nt | nt
CC(C)CNS(=O)(=O)c1ccc(CCC(=O)Nc2cc(Cl)ccc2Oc2ccccc2)cc1 | i | 12.5 | i | i | i | i
COc1ccccc1NC(=S)NCCSc1ccc(Cl)cc1 | i | i | i | i | i | nt
CCC(C)Nc1nc2c(C)cccn2c(=O)c1C=Nc1ccc(OC)cc1 (stereo not given) | i | i | i | nt | nt | nt
Cc1cc(-c2nnc(-c3cccc(Cl)c3)o2)no1 | nt | nt | i | nt | nt | nt
CCOC(=O)C(C)(C)N(Cc1cccc(C)c1)S(=O)(=O)c1cccc([N+](=O)[O-])c1 | nt | 12.6 | i | i | i | i
O=C(NC(=S)N1CCc2ccccc21)c1ccc(Br)o1 | nt | i | i | nt | nt | nt
Cc1cccc(C)c1NC(=O)c1sc(Cl)nc1C | i | i | i | i | i | nt
Nc1ccc(C(=O)c2cccs2)cc1[N+](=O)[O-] | i | 13.0 | nt | nt | nt | i
COc1ccc(C(=O)NCc2ccc3c(c2)cc(C)n3C)cc1OC | i | i | i | nt | nt | nt
CCOC(=O)c1sc(-c2ccccc2)cc1NC(=O)c1ccc(S(=O)(=O)N(CCOC)CCOC)cc1 | nt | 18 | i | i | i | i
COC(=O)c1cc(NS(=O)(=O)c2ccc(N3CCC(C)CC3)c([N+](=O)[O-])c2)cc(C(=O)OC)c1 | nt | i | i | i | i | nt
CCCn1c(=O)c(C(=O)Nc2ccccc2C(=O)OCC)c(O)c2ccccc21 | i | 15.6 | i | i | i | i
COc1ccc(C)cc1N1C(=N)/C(=C2/Nc3ccccc3S2)C(c2ccccc2)C1=O (stereo not given) | i | 13.5 | ? | i | i | i
CCCN1Cc2cccc(C(=O)N3CCN(c4ccc(OC)cc4)CC3)c2C1=O | i | i | i | nt | nt | nt
CCCn1c(=O)c(C(=O)NCc2ccc(OC)c(OC)c2)c(O)c2ccccc21 | nt | 17.1 | i | i | i | i
Cc1ccc(CNC(=O)C(=O)Nc2nccs2)cc1 | i | i | i | nt | nt | nt
O=C(Nc1cccc(Cl)c1)NC1CC2CCC(C1)N2Cc1cccs1 (stereo not given) | nt | i | i | nt | nt | nt
CCOc1ccc(-c2nnc3ccc(SCc4ccc(C(=O)OC)o4)nn23)cc1 | nt | 11.9 | i | i | i | i
SMILES | Insulin prom inh | RAM inhibit | Insulin prom up | Yeast growth inh | Yeast lifespan up | RAM 5-FOA
CCOc1ccc(S(=O)(=O)N2CCCCC2)c(C)c1C | nt | i | nt | nt | nt | nt
COc1cccc(NC(=S)N(Cc2ccc(Cl)cc2)Cc2ccc(C(=O)O)cc2)c1 | nt | 13.6 | i | nt | nt | i
CCOc1c(Nc2ccc(C(C)C)cc2)c(=O)c1=O | nt | nt | i | nt | nt | nt
O=C(Nc1ccc2c(c1)OCO2)N1CCOCC1 | i | i | i | i | i | nt
CCN(CC(O)CON=C1c2ccccc2-c2ccccc21)S(=O)(=O)c1ccc(Cl)cc1 (stereo not given) | nt | 20 | i | i | i | i
O=C(COC(=O)c1ccc2c(=O)n3c(nc2c1)CCC3)Nc1ccc(OC(F)F)cc1 | nt | 12.7 | i | nt | nt | i
Oc1ccc(N=Nc2n[nH]c(-c3ccccc3)n2)cc1 | i | i | i | i | i | nt
CN(C)/C=C(\C#N)C(=O)N/N=C(\CC(=O)C(F)(F)F)c1ccco1 | nt | i | i | nt | nt | nt
CCN1CCCC1CN(Cc1cc2ccc(C)cc2[nH]c1=O)C(=S)Nc1cccc(OC)c1 (stereo not given) | i | i | i | i | i | nt
